Assays:
[1] = target: T1, DNA topoisomerase 1 (Homo sapiens) (UniProt P11387); assay: Inhibition of topoisomerase 1-mediated relaxation of supercoiled pBR322 DNA at 20 uM after 20 mins using ethidium bromide staining by electrophoresis relative to control
T1 sequence (whole entry): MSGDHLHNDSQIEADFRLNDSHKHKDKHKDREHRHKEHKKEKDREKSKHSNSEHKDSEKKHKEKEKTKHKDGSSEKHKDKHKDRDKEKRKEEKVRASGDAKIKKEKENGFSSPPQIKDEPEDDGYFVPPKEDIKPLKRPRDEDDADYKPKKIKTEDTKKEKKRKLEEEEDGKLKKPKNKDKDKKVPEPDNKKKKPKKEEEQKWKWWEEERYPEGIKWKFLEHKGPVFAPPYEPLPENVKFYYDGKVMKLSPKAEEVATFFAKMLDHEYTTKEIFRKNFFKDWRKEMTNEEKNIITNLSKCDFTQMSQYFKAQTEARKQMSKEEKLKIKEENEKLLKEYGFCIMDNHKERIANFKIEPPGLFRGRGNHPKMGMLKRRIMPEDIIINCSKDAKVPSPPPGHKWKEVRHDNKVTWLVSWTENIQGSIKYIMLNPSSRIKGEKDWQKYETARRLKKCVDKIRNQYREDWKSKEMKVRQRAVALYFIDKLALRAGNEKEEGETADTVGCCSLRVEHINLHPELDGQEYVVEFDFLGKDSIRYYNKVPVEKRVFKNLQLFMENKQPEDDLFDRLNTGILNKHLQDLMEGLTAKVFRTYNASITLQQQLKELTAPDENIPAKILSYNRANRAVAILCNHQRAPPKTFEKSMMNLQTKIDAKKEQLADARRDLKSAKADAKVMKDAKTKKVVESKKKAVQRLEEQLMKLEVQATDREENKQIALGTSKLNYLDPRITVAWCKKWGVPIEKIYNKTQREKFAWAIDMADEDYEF
In short: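 Nuclear extract (50 ng) used as the topoisomerase I source with 60 ng supercoiled pBR322 and 20 µM drug, 20 min at 37 °C. Reaction stopped with 0.05% SDS, then electrophoresis run without ethidium bromide and gel stained afterwards. Supercoiled band quantified by densitometry relative to DNA alone without enzyme (100%). Camptothecin at 50 µM was the positive control.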

[2] = system: Calf thymus DNA; assay: Binding affinity to calf thymus DNA assessed as increase in melting temperature at 1 uM by spectrophotometer analysis; type: nucleic-acid assay; details: Bos taurus
[3] = target: DNA topoisomerase 2-alpha (Homo sapiens) (UniProt P11388); assay: Inhibition of human recombinant topoisomerase 2 alpha-mediated Crithidia fasciculate kDNA decatenation at 20 uM relative to control
DNA topoisomerase 2-alpha (Homo sapiens), sequence (P11388 whole entry): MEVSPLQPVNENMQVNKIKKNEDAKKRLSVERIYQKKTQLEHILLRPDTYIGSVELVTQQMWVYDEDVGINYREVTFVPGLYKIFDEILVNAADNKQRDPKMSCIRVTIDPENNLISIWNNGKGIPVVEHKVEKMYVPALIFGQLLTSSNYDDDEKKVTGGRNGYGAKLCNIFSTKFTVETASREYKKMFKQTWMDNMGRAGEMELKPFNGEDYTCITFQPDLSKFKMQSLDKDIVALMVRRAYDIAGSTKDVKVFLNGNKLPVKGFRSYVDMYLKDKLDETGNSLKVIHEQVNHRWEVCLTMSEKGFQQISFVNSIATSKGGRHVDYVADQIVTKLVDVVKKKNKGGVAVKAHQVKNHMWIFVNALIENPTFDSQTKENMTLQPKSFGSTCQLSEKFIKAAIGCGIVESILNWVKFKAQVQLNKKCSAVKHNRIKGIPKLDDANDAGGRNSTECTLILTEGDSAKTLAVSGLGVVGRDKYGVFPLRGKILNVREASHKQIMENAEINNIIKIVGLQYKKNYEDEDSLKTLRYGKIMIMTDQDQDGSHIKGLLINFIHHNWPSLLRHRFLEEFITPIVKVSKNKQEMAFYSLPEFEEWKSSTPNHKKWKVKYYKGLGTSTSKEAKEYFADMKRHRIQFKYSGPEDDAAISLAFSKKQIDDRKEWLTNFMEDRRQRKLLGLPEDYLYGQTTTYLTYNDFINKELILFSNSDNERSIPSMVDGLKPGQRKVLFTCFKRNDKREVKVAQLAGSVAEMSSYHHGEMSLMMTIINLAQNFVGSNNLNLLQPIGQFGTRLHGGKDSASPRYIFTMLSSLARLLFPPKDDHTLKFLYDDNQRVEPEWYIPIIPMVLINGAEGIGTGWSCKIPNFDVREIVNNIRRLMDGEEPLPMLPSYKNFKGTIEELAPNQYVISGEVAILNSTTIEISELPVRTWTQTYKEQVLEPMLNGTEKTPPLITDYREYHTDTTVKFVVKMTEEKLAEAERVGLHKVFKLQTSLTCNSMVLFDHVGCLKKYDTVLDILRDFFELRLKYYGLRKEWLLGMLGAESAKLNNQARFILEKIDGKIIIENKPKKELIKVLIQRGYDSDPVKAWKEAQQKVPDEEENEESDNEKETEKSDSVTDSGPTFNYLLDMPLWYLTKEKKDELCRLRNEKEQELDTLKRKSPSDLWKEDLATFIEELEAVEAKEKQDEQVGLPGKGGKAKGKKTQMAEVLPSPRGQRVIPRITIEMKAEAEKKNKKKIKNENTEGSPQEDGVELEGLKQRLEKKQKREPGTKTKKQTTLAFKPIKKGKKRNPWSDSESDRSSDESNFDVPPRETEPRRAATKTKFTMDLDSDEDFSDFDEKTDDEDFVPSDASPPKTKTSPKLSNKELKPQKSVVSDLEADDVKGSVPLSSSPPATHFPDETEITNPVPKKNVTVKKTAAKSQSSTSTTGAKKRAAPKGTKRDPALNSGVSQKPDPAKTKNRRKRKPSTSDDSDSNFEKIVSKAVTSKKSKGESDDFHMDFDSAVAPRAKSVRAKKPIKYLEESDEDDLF
In short: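 Topoisomerase IIα decatenation of kDNA with 20 µM compound, analysed by gel electrophoresis. Fully decatenated open circular DNA band quantified by densitometry. Inhibition calculated as 100 minus percentage relative integrated band intensity. Etoposide included as a control.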

[4] = system: K562; assay: Cytotoxicity against human K562 cells after 72 hrs by MTS assay; type: functional, cell-based; details: K562, 72 h
In short: (§1)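 Suspension cultures in αMEM with 10% fetal calf serum: parental K562 and the etoposide-resistant sub-line K/VP.5, which has reduced topoisomerase IIα. Drugs freshly dissolved in DMSO (final ≤1.9% v/v) and given for 72 h, then MTS reduction read by absorbance. IC50 from triplicate data fitted to a four-parameter logistic equation. Resistance factor is IC50 in K/VP.5 divided by IC50 in K562.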

[5] = Cytotoxicity against human K/VP.5 cells after 72 hrs by MTS assay; type: functional, cell-based; details: K/VP.5, 72 h
In short: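 Suspension cultures in αMEM with 10% fetal calf serum: parental K562 and the etoposide-resistant sub-line K/VP.5, which has reduced topoisomerase IIα. IC50 from triplicate data fitted to a four-parameter logistic equation. Resistance factor is IC50 in K/VP.5 divided by IC50 in K562.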

[6] = system: K562; assay: Resistant factor, ratio of IC50 human K/VP.5 cells to IC50 for human K562 cells; type: functional; in short: as §1
[7] = target: DNA topoisomerase 2-alpha (Homo sapiens) (UniProt P11388); assay: Inhibition of human recombinant topoisomerase 2 alpha assessed as stabilization of enzyme-PBR322 DNA complex at 100 uM relative to control
In short: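 Closed circular pBR322 DNA with topoisomerase IIα and 100 µM compound at 37 °C; components mixed on ice before drug addition. Complexes trapped with SDS and products separated by gel electrophoresis containing ethidium bromide. Linear DNA bands quantified by densitometry relative to the band from 100 µM etoposide, set to 100%.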

[8] = system: DC3F; assay: Cytotoxicity against hamster DC-3F cells; type: functional, cell-based; details: Cricetulus griseus
[9] = Chemical stability in DMSO-d6 assessed as decomposition after 24 hrs; type: physicochemical

| SMILES | inhibition [1] [%] | ΔTm [2] [°C] | inhibition [3] [%] | IC50 [4] [µM] | IC50 [5] [µM] | Ratio IC50 [6] | % cleavage [7] [%] | IC50 [8] [µM] | Stability [9] |
| --- | --- | --- | --- | --- | --- | --- | --- | --- | --- |
| CN(C)CC(=O)Nc1cc(C(=O)Nc2cc(C(=O)NCCn3nc4c5c(cccc53)C(=O)c3ccccc3-4)n(C)c2)n(C)c1 | 23 | 4.3 | 91 | 0.13 | 0.14 | 1.1 |  |  |  |
| NCCn1nc2c3c(cccc31)C(=O)c1ccccc1-2 | 100 | 2.2 | 75 | 1.8 | 3.1 | 1.7 | 29 |  |  |
| Cn1cc(NC(=O)c2cc(NC(=O)OC(C)(C)C)cn2C)cc1C(=O)NCCn1nc2c3c(cccc31)C(=O)c1ccccc1-2 | 31 | 0.4 | 91 | 1 | 0.82 | 0.8 | 4 |  |  |
| Cn1cc(NC(=O)c2cc(N)cn2C)cc1C(=O)NCCn1nc2c3c(cccc31)C(=O)c1c(Cl)cccc1-2 | 52 | 0.6 | 94 | 12.5 | 36.6 | 2.9 | 16 |  |  |
| CN(C)CC(=O)Nc1cc(C(=O)NCCn2nc3c4c(cccc42)C(=O)c2c(Cl)cccc2-3)n(C)c1 | 21 | 0.6 | 97 | 3.5 | 5.3 | 1.5 | 22 |  |  |
| CN(C)CC(=O)Nc1cc(C(=O)NCCn2nc3c4c(cccc42)C(=O)c2ccccc2-3)n(C)c1 | 16 | 1.6 | 94 | 2.7 | 3.9 | 1.4 | 18 |  |  |
| Cn1cc(NC(=O)c2cc(NC(=O)OC(C)(C)C)cn2C)cc1C(=O)NCCn1nc2c3c(cccc31)C(=O)c1c(Cl)cccc1-2 | 47 | 1 | 97 | 2 | 1.4 | 0.7 | 24 |  |  |
| CN(C)CCNc1cccc2c1C(=O)c1cccc3c1c-2nn3CCNC(=O)c1cc(NC(=O)c2cc(NC(=O)CN(C)C)cn2C)cn1C |  | 5.3 |  | 0.21 | 0.63 | 3 |  |  |  |
| Cn1cc(N)cc1C(=O)NCCn1nc2c3c(cccc31)C(=O)c1c(Cl)cccc1-2 | 14 | 0.8 | 91 | 9.9 | 11.4 | 1.2 | 29 |  |  |
| Cn1cc(N)cc1C(=O)NCCn1nc2c3c(cccc31)C(=O)c1ccccc1-2 | 10 | 1.8 | 94 | 12.7 | 21.9 | 1.7 | 26 |  |  |
| Cn1cc(NC(=O)c2cc(NC(=O)CNC(=N)N)cn2C)cc1C(=O)NCCC(=N)N [NETROPSIN] |  | 5.7 | 39 | > 50 | > 50 |  | 0 | 3200 |  |
| Cn1cc(NC(=O)OC(C)(C)C)cc1C(=O)NCCn1nc2c3c(cccc31)C(=O)c1ccccc1-2 | 11 | 1.3 | 91 | 14.4 | 22 | 1.5 | 18 |  | Stable |
| O=C1c2ccccc2-c2nn(CCO)c3cccc1c23 | 66 | 0.9 | 60 | 11.9 | 10.2 | 0.9 | 24 |  |  |
| CN(C)CC(=O)Nc1cc(C(=O)Nc2cc(C(=O)NCCn3nc4c5c(cccc53)C(=O)c3c(Cl)cccc3-4)n(C)c2)n(C)c1 | 31 | 1.7 | 97 | 0.19 | 0.21 | 1.1 |  |  |  |
| NCCn1nc2c3c(cccc31)C(=O)c1c(Cl)cccc1-2 | 62 | 2.7 | 100 | 3.3 | 3.5 | 1 | 18 |  |  |
| Cn1cc(NC(=O)c2cc(N)cn2C)cc1C(=O)NCCn1nc2c3c(cccc31)C(=O)c1ccccc1-2 | 49 | 2.7 | 91 | 4.1 | 6.4 | 1.5 | 6 |  |  |
| COc1cccc2c1C(=O)c1c(O)c3c(c(O)c1C2=O)C[C@@](O)(C(=O)CO)C[C@@H]3O[C@H]1C[C@H](N)[C@H](O)[C@H](C)O1 [DOXORUBICIN] |  | 8.4 | 30 | 0.033 |  |  | 0 |  |  |
| O=C1c2c(Cl)cccc2-c2nn(CCO)c3cccc1c23 | 70 | 0.3 | 56 | 14.3 | 12 | 0.8 | 14 |  |  |
| Cn1cc(NC(=O)OC(C)(C)C)cc1C(=O)NCCn1nc2c3c(cccc31)C(=O)c1c(Cl)cccc1-2 | 47 | 0.7 | 94 | 10.7 | 11 | 1 | 11 |  | Stable |

From ChEMBL document CHEMBL1165940, “Design, synthesis and biological evaluation of a novel series of anthrapyrazoles linked with netropsin-like oligopyrrole carboxamides as anticancer agents” (Bioorg Med Chem, 2010)
